Screening data as filed in PubChem BioAssay.
MrgX1 antag: antagonists of human MrgX1 receptor. Q96LB2. MRGX1-HEK293 calcium flux, Fluo-4, BAM8-22 antagonism; active compounds read low. B-score at 10 µM. 1.3% of 310,000 active. AID 588676;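 active = calcium-response B-score plate-corrected more than 3 library SD below zero, starting fluorescence within 5 deviations, no agonist response on first addition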;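 also: peak minus trough fluorescence over baseline after final BAM8-22 challenge near maximal dose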
Target sequence (Q96LB2 whole entry, looked up): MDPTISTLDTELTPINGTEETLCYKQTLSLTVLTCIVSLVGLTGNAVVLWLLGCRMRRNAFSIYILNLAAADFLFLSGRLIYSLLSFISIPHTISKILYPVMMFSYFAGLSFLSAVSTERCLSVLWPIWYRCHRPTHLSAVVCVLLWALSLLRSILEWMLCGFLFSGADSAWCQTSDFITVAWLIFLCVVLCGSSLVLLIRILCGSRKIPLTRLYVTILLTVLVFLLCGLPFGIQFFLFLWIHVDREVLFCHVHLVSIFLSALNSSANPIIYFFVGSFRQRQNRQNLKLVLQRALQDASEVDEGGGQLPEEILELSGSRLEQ
MrgX1 ag: human MrgX1 receptor agonism, primary screen; B-score at 10 µM; MrgX1-HEK293 cells, Fluo-4 calcium fluorescence, agonist mode; active compounds read high; AID 588627; 0.44% of 310,000 active; Q96LB2;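 active = calcium response B-score plate-corrected fluorescence ratio at least 3 library SD, with starting fluorescence B-score inside 5 SD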
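Test system: HEK293 cells stably expressing human MrgX1 receptor; amount: 15,000 cells per well; doses: compound delivered in addition one of three; times: overnight plating before 1 h dye loading; detection: Fluo-4 NW calcium-flux fluorescence, kinetic read; read-out basis: B-scored fluorescence response ratio; controls: positive and negative controls per plate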
RGS4 inh: human RGS4 inhibition; HEK293 M3R/RGS4 inducible, Fluo-4 calcium flux; active compounds read high; triggered by carbachol at its EC20; B-score at 10 µM; P49798; 0.45% of 310,000 active;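 active = B-score, a plate-corrected calcium signal, over three deviations above library mean, with baseline fluorescence within five deviations of library mean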;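 also: RGS4 expression induced by doxycycline in cells with stable M3 receptor; B-score is computed from the integrated fluorescence ratio over baseline after carbachol; higher B-score means a larger calcium signal and so more RGS4 inhibition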
Target sequence (P49798 whole entry, looked up): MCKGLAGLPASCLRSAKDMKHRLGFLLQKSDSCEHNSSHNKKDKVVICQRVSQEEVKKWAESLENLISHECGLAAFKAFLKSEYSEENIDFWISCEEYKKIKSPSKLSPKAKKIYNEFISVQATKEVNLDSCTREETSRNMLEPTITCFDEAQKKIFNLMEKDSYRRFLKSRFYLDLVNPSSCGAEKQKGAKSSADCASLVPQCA
RGS4 act: potentiators or activators of RGS4 | 0.92% of 310,000 active | AID 463111 | HEK293 M3R/inducible RGS4, carbachol calcium flux Fluo4; active compounds read low | B-score at 10 µM;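 active = B-score of the integrated calcium signal more than 4 SD below the library mean, with starting fluorescence not abnormally high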;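 also: negative B-score means reduced calcium response which marks RGS4 activation or potentiation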
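Assay system: Inducible-RGS4 HEK293 cells carrying M3 receptor | Schedule: Compound preincubation 20 min at room temperature before agonist | Signal: Kinetic calcium fluorescence imaging with Fluo4-AM dye, 2 µM | Read-out basis: B score from integrated fluorescence ratio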
MrgX1 allo act: human MrgX1 positive allosteric modulation, primary screen; Q96LB2; MrgX1-HEK293, Fluo-4 calcium flux, FDSS; active compounds read high; B-score at 10 µM; 0.63% of 310,000 active; AID 588675;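 active = plate-corrected calcium response at least 3 library SD above typical, normal starting fluorescence, not activating the receptor alone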;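 also: compound read alongside a low EC10 to EC30 dose of BAM8-22 agonist; peak minus trough fluorescence over baseline measured at the second addition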
Large screens that a line does not name were inactive. This is a sample that favours compounds with a hit; in the whole collection about 3.5% have one here.

CC1=C(C#N)C(c2ccoc2)C(C(=O)OCc2ccccc2)=C(N)S1 (configuration not stated)	none
CCOC(=O)c1sc2nc(C)nc(N3CCCCC3C)c2c1C (configuration not stated)	RGS4 act -7.31
Cc1ccc(NC(=O)c2cccc(Oc3ccc([N+](=O)[O-])cc3)c2)c(C(=O)O)c1	none
O=C1CCC2S/C(=C/Nc3ccc(C(F)(F)F)cc3)C(=O)N12 (configuration not stated)	MrgX1 antag -4.82
CCOC(=O)NC(=O)/C(C#N)=C/c1ccc(N(C)C)cc1	MrgX1 ag 54
CSc1ccccc1OCc1cc(C(=O)N2CCC(Oc3cccnc3)CC2)no1	none
N#C/C(=C/c1ccc(F)cc1)C(N)=S	MrgX1 ag 28
CCC(C(=O)OCCOCCN(CC)CC)c1ccccc1 (configuration not stated)	none
Cc1ccc(C(=O)NN2CCOCC2)cc1	MrgX1 antag -4.96
CC1=CC(C)(C)N2C(=O)C3(C(C#N)=C(N)OC4=C3C(=O)CC(C)(C)C4)c3cccc1c32 (configuration not stated)	none (no result: MrgX1 antag, MrgX1 ag, MrgX1 allo act)
CN(C)C(CNc1ncnc2ccccc12)c1c(F)cccc1Cl (configuration not stated)	none
COc1ccc(Nc2nc(-c3ccccc3O)nc3ccccc23)cc1	RGS4 act -6.96
O=C(/C=C/c1cccs1)NC(=S)NNC(=O)c1ccccc1O	MrgX1 ag 62.6
Cc1ccc(-n2nc3c(=O)n(CCCC(=O)NCc4ccccc4Cl)nc(C)c3c2C)cc1	MrgX1 antag -6.5
O=C(COc1ccc2c(-c3ccccc3)cc(=O)oc2c1)Nc1cccnc1	none
CC(=O)Oc1ccc2nc(-c3ccc(Br)o3)oc(=O)c2c1	none
O=C(CSCc1cnn(-c2ccccc2)c1-n1cccc1)NCc1ccc2c(c1)OCO2	RGS4 act -7.31 (no result: MrgX1 antag, MrgX1 ag, MrgX1 allo act)
O=C1Nc2ccc([N+](=O)[O-])cc2OC1CCN1CCCC1 (configuration not stated)	MrgX1 allo act 11.7
C[C@@H](CC#N)CN1CC[C@H](C(C)(C)C)CCC1=O	none
C#CCOCCOCCOCCNc1nc(N2CCN(C(=O)CCCCCCCCCCNC(=O)[C@H](CO)n3cc(CCCSC)nn3)CC2)nc(N2CCN(C(=O)CCCCCCCCCCNC(=O)[C@H](CCCN=C(N)N)n3cc(C[C@@H](C)CC)nn3)CC2)n1	none (no result: RGS4 inh, RGS4 act)
Cn1cnc(S(=O)(=O)Nc2ccc(OC(F)(F)F)cc2)c1	none
Cc1ccc(C(=O)N/N=C\c2sccc2C)cn1	MrgX1 antag -7.78
O=C(Nc1cccnc1)c1cc(-c2cccc(Br)c2)nc2ccccc12	RGS4 act -7.1
O=C(c1ccc2ccccc2n1)N1CCN(Cc2c(F)cccc2Cl)CC1	none
Cc1cc(NC(=O)c2cnn3c(C(F)F)cc(-c4ccccc4)nc23)no1	none
Cc1ccsc1CN(C(=O)c1ccc([N+](=O)[O-])cc1)C1CCS(=O)(=O)C1 (configuration not stated)	none
COc1cccc(-n2nnnc2S(C)(=O)=O)c1	MrgX1 ag 48
Cc1ccc(/C=N/NC(=O)Cc2cccn2C)s1	MrgX1 allo act 6.5
COc1ccc(C)cc1Nc1n[n+](-c2ccccc2)c(-c2cc([N+](=O)[O-])cc(OC)c2O)s1	MrgX1 antag -6
COc1ccc(NC(=O)COC(=O)c2ccc(O)cc2)c([N+](=O)[O-])c1	MrgX1 antag -5.54
COc1ccc(N=C2S/C(=C\c3ccc(N4CCOCC4)o3)C(=O)N2CCc2c[nH]c3ccccc23)cc1	MrgX1 antag -7.14
Cc1oc(-c2ccccc2F)nc1CS(=O)(=O)CC(=O)NCCN(C)C1CCCCC1	MrgX1 antag -5.72
O=C(CN1CCCCC1)N1N=C(c2cccs2)CC1c1cccs1 (configuration not stated)	RGS4 act -7.97
COc1cc(/C=C2\SC(c3ccc(C)cc3)=NC2=O)ccc1O	MrgX1 antag -5.79
CCOc1ccc(C(=O)NNC2CC(=O)N(CCc3ccccc3)C2=O)cc1OC (configuration not stated)	MrgX1 antag -5.46
COc1ccccc1NC(=O)Nc1nc(CC(=O)N2CCN(c3ccccc3F)CC2)cs1	RGS4 act -7.1
CC(=O)c1ccc(N/N=C(/C(N)=O)C2=NC(C)(C)Cc3ccccc32)cc1	none
CCCn1c(C(C)Nc2nc(-c3ccc(C)cc3)cs2)nc2ccccc21 (configuration not stated)	none
COc1ccc(CC(=O)N(C)CC(=O)Nc2cccc(F)c2)cc1S(=O)(=O)N1CCOCC1	MrgX1 antag -5.28
Cc1ccc(-c2csc(Nc3ccc(C(=O)O)cc3)[n+]2Cc2ccccc2)cc1	MrgX1 allo act 9.1
CCOC(=O)c1cnc2sc3c(n2c1=O)CCCC3	MrgX1 antag -5.2 (no result: RGS4 inh, RGS4 act)
Cc1cccc(C(=O)Nc2ccc(C(=O)/C=C/c3ccncc3)cc2)c1	MrgX1 allo act 11
COc1cc(/C=N/NC(=O)C(=O)N2CCCC2)ccc1O	MrgX1 antag -6.67
COc1ccc(C(=O)NCCc2nnc3ccc(SCC(=O)Nc4cc(C)on4)nn23)cc1	none
OC(C#CCN1CCCCC1)(c1ccccc1)c1ccccc1	none
COc1cc(/C=C2/C(=O)N(c3ccccc3)N=C2C)ccc1OS(=O)(=O)c1ccccc1	none
O=C(/C=C\Nc1cccc(F)c1)c1ccc2c(c1)OCO2	MrgX1 antag -4.7
CC(=O)Oc1ccc(N2C(=O)C3C4C=CC(CO)(O4)C3C2=O)cc1 (configuration not stated)	none
CC(NC(=O)c1ccco1)c1nc(-c2ccccc2)no1 (configuration not stated)	none
CC(C)Cn1c(=O)c(C(=O)NCc2ccc3c(c2)OCO3)c(O)c2ccccc21	none
NC(=O)C1CCN(c2ccc3c(c2)S(=O)(=O)c2ccccc2C3=O)CC1	none
CC(=O)OCCCN(C)CC/C=C1/c2ccccc2CSc2ccccc21	RGS4 act -7.89
OC1CCN(c2c3c(nc4cc(-c5cccc(F)c5)nn24)CCCC3)CC1	none
Cc1c(N=Cc2c(O)n(C)c(=O)c3ccccc23)c(=O)n(-c2ccccc2)n1C	RGS4 act -7.2
O=C(/C(=N\O)n1cncn1)c1ccc(Cl)cc1Cl	none
CCOc1cc([N+](=O)[O-])c2nc(N)sc2c1	none
COc1ccc(N=C2S/C(=C\c3ccc(OCC(=O)O)cc3)C(=O)N2CCc2c[nH]c3ccccc23)cc1	none (no result: MrgX1 antag, MrgX1 ag, MrgX1 allo act)
CCc1oc(C(=O)OC)cc1CSC(=N)N	MrgX1 ag 43
CCC(Oc1ccccc1)C(=O)Nc1ccc(C)c(S(=O)(=O)N2CCOCC2)c1 (configuration not stated)	none
O=C(COC(=O)[C@@H]1CC(O)CN1S(=O)(=O)c1ccc2c(c1)OCCO2)NCc1ccc(F)cc1 (some centres not stated)	none
CCN(CCCNC(=O)Cn1ncc2c([nH]c3ccc(C)cc32)c1=O)c1cccc(C)c1	none
NNC(=O)c1nc[nH]c1C(=O)Nc1ccccc1	none
